Only some compounds are listed: those with a hit (about 3.5% of all), similar ones and a draw of the others.
MrgX1 allo act: positive allosteric modulators of MrgX1, primary screen, HEK293 cells, Fluo-4 calcium flux; Mas-related G-protein coupled receptor member X1 (Homo sapiens), Q96LB2; FDSS; hits give high values; B-score at 10 µM; 310,000 compounds, 0.63% hits;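 active means plate-corrected calcium response at least 3 library SD above typical, normal starting fluorescence, not activating the receptor alone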;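 further: compound read alongside a low EC10 to EC30 dose of BAM8-22 agonist; peak minus trough fluorescence over baseline measured at the second addition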
Target sequence (Q96LB2 whole entry, looked up): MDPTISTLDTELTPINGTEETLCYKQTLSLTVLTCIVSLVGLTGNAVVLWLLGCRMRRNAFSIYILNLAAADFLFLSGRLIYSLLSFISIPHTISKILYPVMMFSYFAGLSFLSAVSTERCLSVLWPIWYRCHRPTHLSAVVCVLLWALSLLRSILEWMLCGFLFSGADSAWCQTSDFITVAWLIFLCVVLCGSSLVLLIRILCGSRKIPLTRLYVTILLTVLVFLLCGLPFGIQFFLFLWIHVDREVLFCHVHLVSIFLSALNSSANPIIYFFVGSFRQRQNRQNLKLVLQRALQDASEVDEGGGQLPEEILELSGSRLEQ
RGS4 pot: RGS4 potentiators or activators, primary screen, cell-based, HEK293 M3R inducible RGS4, calcium flux; 310,000 compounds, 0.92% hits; B-score at 10 µM; carbachol calcium flux Fluo4; hits give low values;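 active means B-score of the integrated calcium signal more than 4 SD below the library mean, with starting fluorescence not abnormally high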;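 further: negative B-score means reduced calcium response which marks RGS4 activation or potentiation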
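System – HEK293 FlpIn-TREx cells, stable M3R, doxycycline-inducible RGS4 · Reagent – ECmax carbachol challenge · Times – compound preincubation 20 min at room temperature before agonist · Technique – Fluo4 fluorescence kinetic imaging of calcium · Measure – B score of integrated Fluo4 ratio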
MrgX1 agonist: agonists of human MrgX1 receptor, primary screen, HEK293 cells, Fluo-4 calcium flux | Fluo-4 calcium fluorescence, agonist mode; hits give high values | B-score at 10 µM | 310,000 compounds, 0.44% hits | AID 588627, 2011;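 active means calcium response B-score plate-corrected fluorescence ratio at least 3 library SD, with starting fluorescence B-score inside 5 SD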
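Test system: Stable human MrgX1 HEK293 cell line | Schedule: Overnight plating before 1 h dye loading | Read-out basis: Baseline-normalised fluorescence change ratio, B-scored | Detection: Kinetic calcium dye fluorescence, Fluo-4 NW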
RGS4 block: RGS4 inhibitors, primary screen, cell-based, HEK293 M3R inducible RGS4, calcium flux | Regulator of G-protein signaling 4 (Homo sapiens), P49798 | Fluo-4 calcium flux; hits give high values; triggered by carbachol at its EC20 | 310,000 compounds, 0.45% hits | B-score at 10 µM | AID 463165, 2010;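 active means B-score, a plate-corrected calcium signal, over three deviations above library mean, with baseline fluorescence within five deviations of library mean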;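 further: RGS4 expression induced by doxycycline in cells with stable M3 receptor; B-score is computed from the integrated fluorescence ratio over baseline after carbachol; higher B-score means a larger calcium signal and so more RGS4 inhibition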
Target sequence (P49798 whole entry, looked up): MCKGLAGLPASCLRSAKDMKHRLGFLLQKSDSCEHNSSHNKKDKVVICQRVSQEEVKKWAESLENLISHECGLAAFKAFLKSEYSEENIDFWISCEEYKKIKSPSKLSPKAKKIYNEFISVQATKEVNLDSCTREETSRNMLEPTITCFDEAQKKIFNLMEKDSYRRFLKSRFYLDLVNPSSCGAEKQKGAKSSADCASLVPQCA
MrgX1 antag: antagonists of human MrgX1 receptor, primary screen, HEK293 cells, Fluo-4 calcium flux | Mas-related G-protein coupled receptor member X1 (Homo sapiens), Q96LB2 | BAM8-22 antagonism; hits give low values | B-score at 10 µM | 310,000 compounds, 1.3% hits | AID 588676, 2011;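 active means calcium-response B-score plate-corrected more than 3 library SD below zero, starting fluorescence within 5 deviations, no agonist response on first addition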;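 further: peak minus trough fluorescence over baseline after final BAM8-22 challenge near maximal dose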
MrgX1 ant reconf: MrgX1 receptor antagonists, duplicate retest, confirmation, HEK293 cells, Fluo-4 calcium flux; BAM8-22 calcium flux; hits give low values; 2,300 compounds, 19% hits; shares compounds with MrgX1 antag; remaining BAM8-22 calcium response % of control (hits give low values), % at 10 µM; AID 602420, 2012;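 active means remaining agonist calcium response no higher than 100% minus 3 SD of agonist-only control wells, with starting fluorescence near control levels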;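 further: agonist BAM8-22 given at a near maximal EC90 to ECmax level; peak minus minimum fluorescence divided by baseline after agonist addition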
HEK293 Ca flux: nonspecific calcium signal in parental HEK293, confirmation, counter-screen for MrgX1 antagonist project, parental HEK293 cells, Fluo-4 calcium flux; Fluo-4 calcium fluorescence, FDSS; shares compounds with MrgX1 antag; 4,000 compounds, 2% hits; AID 624111, 2012; fluorescence ratio F(max-min)/F0 at 10 µM;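 active means duplicate-averaged calcium fluorescence ratio at least three times the standard deviation of buffer wells, a nonspecific response in parental cells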
HEK293 Ca counter: calcium response in parental HEK293 cells, primary screen, counter-screen for MrgX1 allosteric activator project, cell-based, Fluo-4 calcium flux, duplicate | 4,000 compounds, 0.4% hits | AID 624114, 2012 | fluorescence ratio F(max-min)/F0 at 10 µM | shares compounds with MrgX1 antag | Fluo-4 fluorescence ratio; hits give high values;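 active means calcium fluorescence ratio, averaged over duplicates, at least 3 SD of the buffer-well ratio, meaning a nonspecific response in receptor-free cells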;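 further: untransfected parental HEK293 lacking MrgX1 used as counterscreen for MrgX1 allosteric activators; fluorescence change taken during the second addition on a kinetic imager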
HEK293 Ca cntr2: calcium response in parental HEK293 cells, primary screen, counter-screen for MrgX1 agonist project, cell-based, Fluo-4 calcium flux, duplicate, agonist mode. Fluo-4 calcium fluorescence (FDSS); hits give high values. 4,000 compounds, 8.7% hits. shares compounds with MrgX1 antag. fluorescence ratio F(max-min)/F0 at 10 µM;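 active means calcium fluorescence ratio at least three times the spread of buffer wells, meaning a non-specific response in parental cells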
* = called active by the depositor; i = inactive; · = not tested or not shown.

SMILES	MrgX1 allo act	RGS4 pot	MrgX1 agonist	RGS4 block	MrgX1 antag	MrgX1 ant reconf	HEK293 Ca flux	HEK293 Ca counter	HEK293 Ca cntr2
O=C(NC(=S)NCC1CCCO1)c1ccco1 (stereo not drawn)	i	i	i	i	-25*	i	i	i	i
CCOc1ccc(OCC)c(NC(=O)C2CCN(S(=O)(=O)c3ccc4c(c3)CC(C)N4C(C)=O)CC2)c1 (stereo not drawn)	i	i	i	i	i	·	·	·	·
CCCN1C2CCCC1CC(NC(=S)Nc1cc(C)cc(C)c1)C2 (stereo not drawn)	i	i	i	i	-6*	i	i	i	i
CC(=O)N1N=C(c2ccc(C)cc2)OC1c1ccc(Br)cc1 (stereo not drawn)	i	i	i	i	i	·	·	·	·
C(=N\Nc1nc(-c2ccccc2)cs1)/c1ccncc1	i	i	i	i	i	·	·	·	·
COc1ccc(CC(=O)NC(C)c2ccc(S(N)(=O)=O)cc2)cc1S(=O)(=O)N1CCOCC1 (stereo not drawn)	i	i	i	i	-9.3*	i	i	i	i
Cc1ccc(C)c(OCCC(=O)OCC(=O)NC2CCS(=O)(=O)C2)c1 (stereo not drawn)	i	i	i	i	-5.5*	i	i	i	i
Cc1nn(C)cc1CNC(=O)c1cnn2c(C(F)F)cc(C3CC3)nc12	i	i	i	i	-4.7*	i	i	i	i
Cc1ccc(-c2nnc(SCC(N)=O)n2C)cc1	i	i	i	i	-4.9*	i	i	i	i
COc1ccc(S(=O)(=O)n2nc(OC(=O)c3ccccc3)cc2N)cc1	i	i	i	i	i	·	·	·	·
COc1ccc(NC2c3ccccc3C(=O)N2Cc2ccco2)cc1OC (stereo not drawn)	i	i	i	i	-5.4*	i	i	i	i
Cc1cc2c(NC(=O)Nc3ccc(C(C)(C)C)cc3)cccc2nn1	i	i	i	i	-6.9*	78%*	i	i	i
CN(C)C(=S)Oc1ccccc1-c1ccccc1OC(=S)N(C)C	i	i	i	i	i	·	·	·	·
CCOC(=O)N1CCN(C(=O)CN(Cc2ccc(Cl)cc2)S(C)(=O)=O)CC1	i	i	i	i	-6.2*	i	i	i	i
CC(=O)c1ccc(NC(=O)Cn2nc(C)c([N+](=O)[O-])c2C)cc1	i	i	i	i	i	·	·	·	·
Cc1csc(NC(=O)c2nc3nc(C)cc(C)n3n2)n1	i	i	i	i	-5.4*	i	i	i	i
CCC(Sc1nc(-c2ccccc2)c(-c2ccccc2)[nH]1)C(=O)O (stereo not drawn)	i	i	i	i	i	·	·	·	·
COCCNC(=O)C1CC2Cn3c(nc4cc(C)c(C)cc43)C2N1C (stereo not drawn)	i	i	i	i	i	·	·	·	·
COc1cc(-c2nnc(-c3ccccc3)o2)cc(OC)c1OC	i	i	i	i	-4.9*	i	i	i	i
COc1ccc(-c2nn(-c3ccccc3)cc2C=O)cc1[N+](=O)[O-]	i	i	i	i	i	·	·	·	·
CC1(C)CC(=O)C=C(NCc2ccccc2)C1	i	i	i	i	i	·	·	·	·
O=C(Nc1ccc(Br)cc1)c1cccc(N2C(=O)C3CCCCC3C2=O)c1 (stereo not drawn)	i	i	i	i	i	·	·	·	·
O=C(OCc1nnc(-c2ccccc2)o1)C1CC(=O)N(c2ccccc2)C1 (stereo not drawn)	i	i	i	i	i	·	·	·	·
O=C(COc1cccc(NC(=O)c2cccs2)c1)c1ccc(F)cc1	i	i	i	i	-4.9*	i	i	i	i
CN(C)S(=O)(=O)c1ccc2nnn(O)c2c1	i	i	i	i	i	·	·	·	·
SMILES	MrgX1 allo act	RGS4 pot	MrgX1 agonist	RGS4 block	MrgX1 antag	MrgX1 ant reconf	HEK293 Ca flux	HEK293 Ca counter	HEK293 Ca cntr2
Cc1cccc(C)c1NC(=O)CNC(=O)C12CC3CC(CC(O)(C3)C1)C2	i	i	i	i	-4.9*	i	i	i	i
CNCCCOc1cccc(OC(C)C)c1	i	i	i	i	-7.3*	i	i	i	i
CCC(Sc1nc2ncccc2[nH]1)C(=O)NC1CCC(C)CC1 (stereo not drawn)	i	i	i	i	i	·	·	·	·
N#Cc1cc(NC2CCCC2)c([N+](=O)[O-])cc1C#N	i	i	i	i	-12*	i	i	i	i
CC(C)c1cc2c(c(O)c1O)[C@@]13CCCC(C)(C)C1CC2OC3=O (stereo partly drawn)	i	i	i	i	-4.5*	76%*	i	i	i
CCCc1ccc(OCC(=O)O)cc1	i	i	i	i	i	·	·	·	·
COc1ccc2[nH]c3c(c2c1)CCNC3C1CC=C(C)CC1 (stereo not drawn)	i	i	i	i	-8.9*	i	i	i	i
O=C(NCc1ccc2c(c1)OCO2)c1ccc(NS(=O)(=O)c2ccc3c(c2)OCCO3)cc1	i	i	i	i	-6.9*	i	i	i	i
CN(C)S(=O)(=O)N1CCC(n2nccc2NC(=O)CCCc2ccccc2)CC1	i	i	i	i	i	·	·	·	·
COc1cc(OC)c(/C=N/n2c(C)nnc2C)c(OC)c1	i	i	i	i	-4.8*	i	i	i	i
Cc1cc(C)n(-c2ccc(C(=O)Oc3ccc4c(c3)OCO4)cc2)n1	i	i	i	i	-6.7*	i	i	i	i
Cc1ccc(C)c(C(=O)NC(C)c2ccc(-n3ccnc3)cc2)c1 (stereo not drawn)	i	i	i	i	i	·	·	·	·
COc1ccccc1NC(=O)C(Sc1ccccc1)c1ccccc1 (stereo not drawn)	i	i	i	i	i	·	·	·	·
